Test results published in ChEMBL document CHEMBL1157479, “Antimalarial activity of novel pyrrolizidinyl derivatives of 4-aminoquinoline” (Bioorg Med Chem Lett, 2008).
Active and inactive are the calls of the source. The rule behind the calls is not given here.

How the values were obtained:
[1] = target: T1, Histidine-rich protein PFHRP-II (Plasmodium falciparum) (UniProt P05227); experiment: Inhibition of beta-hematin formation as ratio to heme molar equivalent in Plasmodium falciparum; format: functional
T1 sequence (whole entry): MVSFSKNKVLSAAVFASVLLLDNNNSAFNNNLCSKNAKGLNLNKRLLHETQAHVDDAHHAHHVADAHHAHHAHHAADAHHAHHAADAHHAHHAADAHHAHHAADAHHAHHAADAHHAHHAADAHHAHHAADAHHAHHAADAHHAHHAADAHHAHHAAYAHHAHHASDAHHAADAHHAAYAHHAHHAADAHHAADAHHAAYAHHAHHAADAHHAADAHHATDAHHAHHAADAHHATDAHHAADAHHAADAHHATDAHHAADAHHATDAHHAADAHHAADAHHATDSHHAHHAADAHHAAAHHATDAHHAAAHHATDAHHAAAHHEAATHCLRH

[2] = Cytotoxicity against mouse WEHI clone 13 cells by MTT assay; format: cell-based
[3] = Cytotoxicity against human HMEC1 cells by MTT assay; format: cell-based; conditions: HMEC-1
K562 = experiment: Cytotoxicity against human K562 cells by MTT assay; format: cell-based
Plasmodium berghei [4] = experiment: Antimalarial activity as reduced parasitaemia against Plasmodium berghei ANKA infected NMRI mice (Mus musculus) at 100 mg/kg peroral dose after 3 days; format: functional; design: scale not given: the % may be the effect or the level left; conditions: route oral
How it was run: (§1)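 GFP-transfected P. berghei ANKA-infected NMRI mice, in groups of three, got a single dose 1 day post-infection. Compounds were in 70/30 Tween 80/ethanol, diluted 10× with water. Read-outs were % parasitemia reduction on day 3 post-infection and survival time versus untreated controls (n = 5).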

Plasmodium berghei [5] = experiment: Antimalarial activity as survival time in Plasmodium berghei ANKA infected NMRI mice (Mus musculus) at 100 mg/kg peroral dose after 3 days; format: functional; conditions: route oral; how it was run: as §1
Plasmodium berghei [6] = experiment: Antimalarial activity as reduced parasitaemia against Plasmodium berghei ANKA infected NMRI mice (Mus musculus) at 30 mg/kg subcutaneous dose after 3 days; format: functional; design: scale not given: the % may be the effect or the level left; how it was run: as §1
Plasmodium berghei [7] = experiment: Antimalarial activity as survival time in Plasmodium berghei ANKA infected NMRI mice (Mus musculus) at 30 mg/kg subcutaneous dose after 3 days; format: functional; how it was run: as §1
Plasmodium berghei [8] = experiment: Antimalarial activity as reduced parasitaemia against Plasmodium berghei ANKA infected NMRI mice (Mus musculus) at 30 mg/kg/day peroral dose over 4 days; format: functional; design: scale not given: the % may be the effect or the level left; conditions: route oral
How it was run: (§2)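 NMRI mice, in groups of three, were infected with GFP-transfected P. berghei ANKA. Treatment started 1 day post-infection, once daily for 4 consecutive days. Compounds were formulated in 70/30 Tween 80/ethanol and diluted 10× with water. Read-outs were % parasitemia reduction on day 4 post-infection and survival versus untreated controls (n = 5). Cure meant no parasites by microscopy at day 30.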

Plasmodium berghei [9] = experiment: Antimalarial activity a survival time in Plasmodium berghei ANKA infected NMRI mice (Mus musculus) at 30 mg/kg/day peroral dose over 4 days; format: functional; conditions: route oral; how it was run: as §2
Plasmodium berghei [10] = experiment: Antimalarial curative activity at day 30 against Plasmodium berghei ANKA infected NMRI mice (Mus musculus) at 30 mg/kg/day peroral dose over 4 days; format: functional, organism-based; how it was run: as §2
Plasmodium berghei [11] = experiment: Antimalarial activity as reduced parasitaemia against Plasmodium berghei ANKA infected NMRI mice (Mus musculus) at 10 mg/kg/day peroral dose over 4 days; format: functional; design: scale not given: the % may be the effect or the level left; conditions: route oral; how it was run: as §2
Plasmodium berghei [12] = experiment: Antimalarial activity as survival time against Plasmodium berghei ANKA infected NMRI mice (Mus musculus) at 10 mg/kg/day peroral dose over 4 days; format: functional; conditions: route oral; how it was run: as §2
Plasmodium berghei [13] = experiment: Antimalarial activity as reduced parasitaemia against Plasmodium berghei ANKA infected NMRI mice (Mus musculus) at 10 mg/kg/day subcutaneous dose over 4 days; format: functional; design: scale not given: the % may be the effect or the level left; how it was run: as §2
Plasmodium berghei [14] = experiment: Antimalarial activity as survival time against Plasmodium berghei ANKA infected NMRI mice (Mus musculus) at 10 mg/kg/day subcutaneous dose over 4 days; format: functional; how it was run: as §2
Plasmodium berghei [15] = experiment: Antimalarial activity as reduced parasitaemia against Plasmodium berghei ANKA infected NMRI mice (Mus musculus) at 3 mg/kg/day subcutaneous dose over 4 days; format: functional; design: scale not given: the % may be the effect or the level left; how it was run: as §2
Plasmodium berghei [16] = experiment: Antimalarial activity as survival time against Plasmodium berghei ANKA infected NMRI mice (Mus musculus) at 3 mg/kg/day subcutaneous dose over 4 days; format: functional; how it was run: as §2
Plasmodium falciparum [17] = experiment: Antimalarial activity against chloroquine-sensitive Plasmodium falciparum D10 by LDH assay; format: functional, organism-based
How it was run: (§3)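 Parasite growth inhibition in P. falciparum culture was read as parasite lactate dehydrogenase production. IC50 is the mean of 3–4 experiments, each run in triplicate.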

Plasmodium falciparum [18] = experiment: Antimalarial activity against chloroquine-resistant Plasmodium falciparum W2 by LDH assay; format: functional, organism-based; how it was run: as §3
Plasmodium falciparum [19] = experiment: Antimalarial activity against chloroquine-sensitive Plasmodium falciparum NF54 by [3H]hypoxanthine uptake; format: functional, organism-based
How it was run: (§4)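 Growth inhibition of P. falciparum was measured by [3H]-hypoxanthine incorporation. IC50 is the mean of two experiments.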

Plasmodium falciparum [20] = experiment: Antimalarial activity against chloroquine-resistant Plasmodium falciparum K1 by [3H]hypoxanthine uptake; format: functional, organism-based; how it was run: as §4
Mus musculus [21] = experiment: Toxicity in CD1 mouse assessed as body weight variation at 50 mg/kg, ip after 13 days; format: organism-based; design: dose 50 mg/kg, route intraperitoneal; conditions: in vivo, 312 h
How it was run: (§5)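 Intraperitoneal dosing was given to groups of 4 mice alongside an untreated control group. Surviving mice were counted and signs noted. Mean body weight was recorded initially and after 5 and 13 days, expressed as % variation.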

Liver microsomes = experiment: Metabolic stability in human liver microsomes assessed as clearance; format: ADME, Microsome
How it was run: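 Human liver microsomes were used at a final 0.5 mg/ml in potassium phosphate buffer pH 7.4, with compound in DMSO, pre-incubated 10 min at 37 °C. The reaction was started with NADP, G6P, G6P-DH, MgCl2 3 mM and UDPGA 1 mM. Samples were taken at 0 and 30 min, quenched in acetonitrile and analysed by LC–MS/MS. A no-cofactor control and a 7-ethoxycoumarin standard were included.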

Mus musculus [22] = experiment: Toxicity in CD1 mouse assessed as survival at 100 mg/kg, ip; format: organism-based; design: dose 100 mg/kg, route intraperitoneal; conditions: in vivo; how it was run: as §5
Mus musculus [23] = experiment: Toxicity in CD1 mouse assessed as survival at 50 mg/kg, ip; format: organism-based; design: dose 50 mg/kg, route intraperitoneal; conditions: in vivo; how it was run: as §5
Mus musculus [24] = experiment: Toxicity in CD1 mouse assessed as body weight variation at 150 mg/kg, ip after 5 days; format: organism-based; design: dose 150 mg/kg, route intraperitoneal; conditions: in vivo, 120 h; how it was run: as §5
Mus musculus [25] = experiment: Toxicity in CD1 mouse assessed as body weight variation at 100 mg/kg, ip after 5 days; format: organism-based; design: dose 100 mg/kg, route intraperitoneal; conditions: in vivo, 120 h; how it was run: as §5
Mus musculus [26] = experiment: Toxicity in CD1 mouse assessed as body weight variation at 50 mg/kg, ip after 5 days; format: organism-based; design: dose 50 mg/kg, route intraperitoneal; conditions: in vivo, 120 h; how it was run: as §5
Mus musculus [27] = experiment: Toxicity in CD1 mouse assessed as body weight variation at 150 mg/kg, ip after 13 days; format: organism-based; design: dose 150 mg/kg, route intraperitoneal; conditions: in vivo, 312 h; how it was run: as §5
Mus musculus [28] = experiment: Toxicity in CD1 mouse assessed as body weight variation at 100 mg/kg, ip after 13 days; format: organism-based; design: dose 100 mg/kg, route intraperitoneal; conditions: in vivo, 312 h; how it was run: as §5

Row | Structure (SMILES) | Activity [1] | IC50 [2] [µM] | IC50 [3] [µM] | IC50 (K562) [µM] | Activity (Plasmodium berghei [4]) [%] | Activity (Plasmodium berghei [5]) [days] | Activity (Plasmodium berghei [6]) [%] | Activity (Plasmodium berghei [7]) [days] | Activity (Plasmodium berghei [8]) [%] | Activity (Plasmodium berghei [9]) [days] | Activity (Plasmodium berghei [10]) | Activity (Plasmodium berghei [11]) [%] | Activity (Plasmodium berghei [12]) [days] | Activity (Plasmodium berghei [13]) [%] | Activity (Plasmodium berghei [14]) [days] | Activity (Plasmodium berghei [15]) [%] | Activity (Plasmodium berghei [16]) [days] | IC50 (Plasmodium falciparum [17]) [µM] | IC50 (Plasmodium falciparum [18]) [µM] | IC50 (Plasmodium falciparum [19]) [µM] | also measured
1 | CCN(CC)CCCC(C)Nc1ccnc2cc(Cl)ccc12.O=P(O)(O)O.O=P(O)(O)O (stereo not drawn) [CHLOROQUINE PHOSPHATE] | 1.69 | > 40 | > 40 | 31.8 | 99.2 | 14.7 | 99.2 | 9.7 | >99.9 | 30 | Active | 99.9 | 22.3 | >99.9 | 15.7 | 99.8 | 9.3 | – | – | – | –
2 | Clc1ccc2c(NCCC34CCCN3CCC4)ccnc2c1 | 1.66 | 61.5 | > 60 | 17.6 | 98 | 12.3 | 99.1 | 8.7 | >99.9 | 30 | Active | >99.9 | 14.7 | >99.9 | 15.3 | 94 | 9.3 | 0.0055 | 0.0547 | 0.00633 | IC50 (Plasmodium falciparum [20]): 0.0196 µM
3 | Clc1ccc2c(NCC34CCCN3CCC4)ccnc2c1 | 1.06 | 24.7 | > 60 | 18.1 | 99.5 | 13.7 | 99.7 | 10.3 | >99.9 | 25 | – | >99.9 | 25.7 | >99.9 | 29.3 | 96 | 7.3 | 0.0306 | 0.0289 | 0.0109 | Activity (Mus musculus [21]): 20.8%; CL (Liver microsomes): 1.5 mL/min/g; IC50 (Plasmodium falciparum [20]): 0.0106 µM; Activity (Mus musculus [22]): Non-toxic; Activity (Mus musculus [23]): Non-toxic; Activity (Mus musculus [24]): 12.9%; Activity (Mus musculus [25]): 10.1%; Activity (Mus musculus [26]): 8.3%; Activity (Mus musculus [27]): 22.9%; Activity (Mus musculus [28]): 22.2%
4 | CCOc1ccc2ccc(=O)oc2c1 [ETHOXYCOUMARIN] | – | – | – | – | – | – | – | – | – | – | – | – | – | – | – | – | – | – | – | – | CL (Liver microsomes): 7 mL/min/g
